From PubChem BioAssay
S1P4 ag = activates the human S1P4 receptor. O95977. S1P4-expressing cell line, agonist reporter assay. activation, % at 4.98 µM. 220,000 tested, 0.35% active. AID 1509; in the data active = activation above about 11%
NPY Y2 blocker = NPY-Y2 (human) receptor antagonism; 140,000 tested, 0.99% active; AID 793; NPY-Y2 expressing cells, antagonist mode; inhibition, % at 2.7 µM; P49146; in the data active = inhibition above about 17%
NPY Y1 blocker = antagonists of human neuropeptide Y receptor Y1; P25929; HEK293-CNG Y1 cells, membrane potential fluorescence; NPY at EC95, then isoproterenol; inhibition, % at 3.6 µM; 200,000 tested, 1% active;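 active = inhibition above the campaign mean inhibition of all tested compounds plus 3 SD, cut at about 20% in these data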
Target sequence (P25929 whole entry, looked up): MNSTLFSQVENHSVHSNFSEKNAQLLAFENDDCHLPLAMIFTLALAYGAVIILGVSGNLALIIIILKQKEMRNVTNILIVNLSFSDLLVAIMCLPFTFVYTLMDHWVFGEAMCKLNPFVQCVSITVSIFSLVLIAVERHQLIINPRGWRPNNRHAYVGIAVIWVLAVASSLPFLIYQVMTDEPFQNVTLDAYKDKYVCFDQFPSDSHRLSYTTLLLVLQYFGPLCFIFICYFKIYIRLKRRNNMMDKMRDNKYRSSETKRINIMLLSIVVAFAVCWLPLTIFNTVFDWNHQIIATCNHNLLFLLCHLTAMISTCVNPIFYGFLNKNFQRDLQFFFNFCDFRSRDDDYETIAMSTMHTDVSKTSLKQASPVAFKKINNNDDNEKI
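Material: HEK293 Y1/CNG channel cell line; also added: NPY (25 nM), isoproterenol (1 µM), Ro 20-1724 (25 µM); doses: one concentration, 3.6 µM, in 0.4% DMSO; schedule: compound incubation 1 h at room temperature, readout 45 min post-stimulation; technique: membrane potential fluorescence; measure: fluorescence ratio normalized to % inhibition between controls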
NPY1 pot ag = potentiates or activates human NPY-Y1 receptor | NPY-Y1 expressing cells, potentiator/agonist activation | 220,000 tested, 0.37% active | AID 1304 | P25929 | activation, % at 3.6 µM; in the data active = activation above about 33%, passing the limit was not always enough;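 also: cells stimulated with NPY at EC10 then isoproterenol at EC100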
S1P4 antag = human S1P4 receptor antagonism | 220,000 tested, 0.26% active | inhibition, % at 4.98 µM | S1P4-expressing cells, antagonist mode, reporter read-out | O95977; in the data active = inhibition above about 29%
NPY-Y2 PAM-ag = potentiators or agonists of human neuropeptide Y receptor Y2. P49146. cells expressing NPY-Y2, potentiator/agonist read-out. activation, % at 3.6 µM. 220,000 tested, 0.45% active. AID 1359; in the data active = activation above about 27%;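 also: cells stimulated with NPY near EC25 plus isoproterenol at EC100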
NPY1 antag ctr = antagonizes human NPY-Y1, counter-screen to NPY-Y2 antagonists; shares compounds with NPY Y2 blocker; cell-based NPY-Y1 antagonism counterscreen; inhibition, % at 3.6 µM; 710 tested, 19% active; AID 1256; in the data active = inhibition above about 20%;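 also: cells challenged with NPY then isoproterenol with cAMP sensed through a CNG channel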
NPY-Y2 ant conf = human NPY-Y2 antagonism, confirmation | shares compounds with NPY Y2 blocker | HEK293 NPY-Y2 CNG channel, membrane potential fluorescence | inhibition, % at 2.8 µM | 710 tested, 32% active | AID 1257;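 active = mean inhibition of triplicate wells above the hit cutoff set in the primary screen, cut at about 17% in these data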
Each line names hits and unclear results; the compound was inactive in the other large screens (follow-up assays come after a bar, where shown). The list is not random: actives were taken first. Their share in the collection is about 2.4%.

CC(=O)N(c1ccc(Cl)cc1)c1cn(C(C)=O)c2ccccc12	none (no result: NPY Y2 blocker)
COc1ccccc1OCCn1c(=O)oc2ccc(C)cc21	none (no result: NPY Y2 blocker)
COc1ccccc1/C=C(/CC(=O)NCc1ccccc1)c1nc2ccccc2s1	none
COc1ccccc1CNC(=O)C(NC(=O)c1ccccc1)C(C)C (configuration not stated)	none (no result: NPY Y2 blocker)
O=C(CSc1cccc2cccnc12)N/N=C/c1ccc(O)cc1	none (no result: NPY Y2 blocker, NPY Y1 blocker)
CC1(C)CC(=O)C2=C(C1)N(c1ccc(F)cc1)C(=O)C2(NC(=O)c1ccccc1)C(F)(F)F (configuration not stated)	none
COc1ccc(OC)c(CN2CCC(CO)(CCOc3ccccc3)CC2)c1	none (no result: NPY Y2 blocker)
O=C(OCC1CC(c2ccccc2)=NO1)c1ccc(Br)cc1 (configuration not stated)	NPY Y2 blocker 18.0 | NPY1 antag ctr inactive | NPY-Y2 ant conf inactive
COc1ccc(CNC(=O)C2CC(c3cccc([N+](=O)[O-])c3)=NO2)cc1 (configuration not stated)	none
CC(C)N(C(=O)CSc1nc2ccccc2n1Cc1ccccc1F)C(C)C	NPY Y2 blocker 17.2 | NPY1 antag ctr inactive | NPY-Y2 ant conf inactive
Cc1ccc(S(=O)(=O)NC(=O)CSc2nc3ccccc3s2)cc1	NPY Y2 blocker 20 | NPY1 antag ctr inactive | NPY-Y2 ant conf inactive
Cc1cc(Oc2ccccc2)nc(NCc2ccccc2)n1	NPY Y2 blocker 20 | NPY1 antag ctr inactive | NPY-Y2 ant conf inactive
O=C(COC(=O)c1ccc(O)cc1)Nc1ccccc1-c1ccccc1	none
Cc1ccc(-c2nn3c(C)nnc3s2)cc1NC(=O)c1ccc(-c2ccc(Cl)cc2Cl)o1	NPY Y2 blocker 19 | NPY1 antag ctr 22 | NPY-Y2 ant conf 24
O=C(Cc1n[nH]c(=O)c2ccccc12)OCC(=O)c1ccc2c(c1)OCCO2	none
O=C(Cc1ccc(Cl)cc1)Nc1ccc(NC(=O)c2ccccc2)cc1	NPY Y2 blocker 21.5 | NPY1 antag ctr inactive | NPY-Y2 ant conf inactive
CCCCN(CC)CCNC(=O)c1nn(-c2ccc(OC)cc2)c(=O)c2c1c1ccccc1n2C	none (no result: NPY Y2 blocker)
C=CCNc1nc(N2CCCC2)nc2ccccc12	NPY Y2 blocker 19.9 | NPY1 antag ctr inactive | NPY-Y2 ant conf 18.6
Cc1cccc(C(=O)Nc2ccc(NC(=O)Cc3ccc(Cl)cc3)cc2)c1	none
CCOC(=O)Cc1csc(SCC(=O)Nc2cc(Cl)ccc2Oc2ccccc2)n1	NPY Y2 blocker 19.4 | NPY1 antag ctr inactive | NPY-Y2 ant conf inactive
O=C(CCCCCn1c(SCc2ccncc2)nc2ccccc2c1=O)NCc1ccco1	none
COc1ccc(NC(=O)C2CCC(C(C)(C)C)CC2)cc1S(=O)(=O)N1CCCCC1 (configuration not stated)	NPY Y2 blocker 20.7 | NPY1 antag ctr inactive | NPY-Y2 ant conf inactive
CC1Cn2c(nnc2-c2ccccc2O)S1 (configuration not stated)	none
CCOC(=O)CSc1nc2c(sc3ccccc32)c(=O)n1CCCN1CCOCC1	NPY Y2 blocker 19 | NPY1 antag ctr 21 | NPY-Y2 ant conf inactive
CC(C)OC(=O)/C(=C/c1ccc2c(c1)c1ccccc1n2C)NC(=O)c1ccccc1	NPY Y2 blocker 21 | NPY1 antag ctr inactive | NPY-Y2 ant conf 20
Cc1cc(N2CCC(C)CC2)nc(NCc2ccccc2)n1	NPY Y2 blocker 17 | NPY1 antag ctr 33 | NPY-Y2 ant conf 33
CC(=O)N1CCN(C(=O)COc2ccccc2C(=O)Nc2ccccc2)CC1	none (no result: NPY Y2 blocker)
CC/C(=C\C1CCCCC1)C(NP(=O)(c1ccccc1)c1ccccc1)c1ccccc1 (configuration not stated)	NPY Y2 blocker 23 | NPY1 antag ctr 38 | NPY-Y2 ant conf 34
Cc1ccc(S(=O)(=O)Nc2cc(C(F)(F)F)ccc2N2CCOCC2)c(C)c1	none
COc1ccc(CCNC(=O)c2nc(-c3cccs3)no2)cc1OC	none (no result: NPY Y2 blocker)
N#CC1=C(N)Oc2n[nH]c(-c3ccncc3)c2C1c1ccsc1 (configuration not stated)	none
CCOC(=O)c1ccc(N2C(=O)c3n[nH]c(-c4ccco4)c3C2c2ccc([N+](=O)[O-])cc2)cc1 (configuration not stated)	NPY Y2 blocker 25.7 | NPY1 antag ctr 21.9 | NPY-Y2 ant conf inactive
CCOc1ccc(-n2cc(C(=O)Nc3cccc(Cl)c3)c3cc(OC)c(OC)cc3c2=O)cc1	NPY Y2 blocker 18 | NPY1 antag ctr inactive | NPY-Y2 ant conf 20
CCOCC(=O)N(CC)Cc1ccccc1	none (no result: NPY Y2 blocker)
Cc1ccc(C2C(C#N)=C(N)Oc3cc(C)oc(=O)c32)o1 (configuration not stated)	none (no result: NPY Y2 blocker)
O=C(COC(=O)/C=C/c1ccc(Cl)cc1)Nc1ccc2c(c1)OCCO2	NPY Y2 blocker 17 | NPY1 antag ctr inactive | NPY-Y2 ant conf inactive
Cc1ccc([N+](=O)[O-])cc1NC(=O)c1ccc(-c2ccccc2)cc1	NPY Y2 blocker 22 | NPY1 antag ctr inactive | NPY-Y2 ant conf inactive
O=C(Cc1ccc(Br)cc1)OCC(=O)c1ccc2c(c1)OCCO2	NPY Y2 blocker 17 | NPY1 antag ctr inactive | NPY-Y2 ant conf inactive
CC1CCCN(C(=S)NC2CCCC2)C1 (configuration not stated)	none (no result: NPY Y2 blocker)
Fc1ccc(Cn2nnnc2CN2CCN(C3CCCCC3)CC2)cc1	NPY Y2 blocker 19.9 | NPY1 antag ctr inactive | NPY-Y2 ant conf inactive
CCOC(=O)CC(NC(=O)C1c2ccccc2Oc2ccccc21)c1ccccc1Cl (configuration not stated)	NPY Y2 blocker 17.7 | NPY1 antag ctr inactive | NPY-Y2 ant conf inactive
Cc1ccc(-c2csc(N(CCCN3CCOCC3)C(=O)c3ccco3)n2)cc1	NPY Y2 blocker 17.7 | NPY1 antag ctr inactive | NPY-Y2 ant conf inactive
COc1ccccc1CNC(=O)C1CC(c2ccccc2[N+](=O)[O-])=NO1 (configuration not stated)	none
O=C(CN(Cc1ccc2c(c1)OCO2)C(=O)CSc1nc2ccccc2o1)NC1CCCCC1	NPY Y2 blocker 17.5 | NPY1 antag ctr inactive | NPY-Y2 ant conf 18.8
CCNC(=O)c1ccccc1-c1nc(-c2ccccc2OC)no1	none (no result: NPY Y2 blocker, NPY Y1 blocker)
O=S(=O)(Nc1nc2ccccc2[nH]1)c1ccc2ccccc2c1	NPY Y2 blocker 19 | NPY1 antag ctr inactive | NPY-Y2 ant conf inactive
CCOC(=O)Cn1nc(-c2ccccc2)c2cnc3ccc(C)cc3c21	NPY Y2 blocker 24.3 | NPY1 antag ctr 23.7 | NPY-Y2 ant conf 18.6
O=C(CSc1nc2ccccc2o1)c1ccc2c(c1)OCCO2	NPY Y2 blocker 22.4 | NPY1 antag ctr inactive | NPY-Y2 ant conf 17.7
COC(=O)Cc1cc(OC)c(OC)cc1S(=O)(=O)N(C)C	none (no result: NPY Y2 blocker)
CN(C)c1ccc(N=Nc2ccccc2C(=O)OCC(=O)N(C)c2ccccc2)cc1	none
